An excerpt weighted towards active compounds, which were near 3.1% of everything screened.
UBC13 polyUb: blocks human UBC13 polyubiquitin chain formation; TR-FRET; 0.47% of 330,000 active; AID 485273; P61088; inhibition, % at 20 µM; in the data active means inhibition above about 45%, passing the limit was not always enough
Target sequence (P61088 whole entry, looked up): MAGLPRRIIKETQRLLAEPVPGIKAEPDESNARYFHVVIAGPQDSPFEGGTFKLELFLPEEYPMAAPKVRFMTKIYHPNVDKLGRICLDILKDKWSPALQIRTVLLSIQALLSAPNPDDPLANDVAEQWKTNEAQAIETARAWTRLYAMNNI
SENP8 block-1: SENP8 (human) protease inhibition; Q96LD8; recombinant SENP8, Nedd8 substrate fluorescence; inhibition, % at 20 µM; 0.64% of 360,000 active; AID 602440; in the data active means inhibition mostly above about 40%, no sharp cut-off; inactive means mostly below about 27%
SENP7 block: SENP7 protease inhibition; Q9BQF6; recombinant SENP7, Z-RLRGG-aminoluciferin luminescence, 40 min; inhibition, % at 5 µM; 1.5% of 330,000 active;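 active means inhibition above about 50% at the single test dose, limit read from the data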;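 further: plate controls were DMSO with enzyme for no effect and no enzyme buffer wells for full effect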
SENP8 block-2: SENP8 protease inhibition; Q96LD8; purified SENP8, Z-RLRGG-aminoluciferin cleavage, luminescence; inhibition, % at 10 µM; 1.2% of 330,000 active; in the data active means inhibition above about 50%
SENP6 inh: blocks the human protease SENP6 | 1.8% of 330,000 active | Recombinant SENP6 catalytic domain, aminoluciferin luminescence | inhibition, % at 10 µM | Q9GZR1;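 active means inhibition above about 50% at the single tested dose, limit read from the data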;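 further: plate controls were DMSO wells with enzyme for no effect and DMSO wells lacking enzyme for full effect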
Target sequence (Q9GZR1 628-1112 limits assumed): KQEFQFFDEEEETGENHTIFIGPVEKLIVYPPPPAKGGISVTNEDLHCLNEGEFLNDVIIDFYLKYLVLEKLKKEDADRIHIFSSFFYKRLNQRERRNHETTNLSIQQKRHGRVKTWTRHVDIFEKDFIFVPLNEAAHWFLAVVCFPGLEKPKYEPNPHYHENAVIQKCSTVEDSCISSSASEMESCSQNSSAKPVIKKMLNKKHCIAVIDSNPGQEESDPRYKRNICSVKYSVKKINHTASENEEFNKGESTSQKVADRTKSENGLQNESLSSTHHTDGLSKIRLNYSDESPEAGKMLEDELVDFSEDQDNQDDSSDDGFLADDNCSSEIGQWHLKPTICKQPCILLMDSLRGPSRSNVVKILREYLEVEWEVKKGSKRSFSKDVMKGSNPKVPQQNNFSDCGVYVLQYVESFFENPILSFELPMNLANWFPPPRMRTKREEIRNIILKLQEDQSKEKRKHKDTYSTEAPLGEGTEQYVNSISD
Apaf-1 inh: blocks human Apaf-1 apoptosome activity. O14727. reconstituted apoptosome caspase-3 activity, DEVD-Rh110 fluorescence. inhibition, % at 20 µM. 0.71% of 330,000 active; active means inhibition of at least 40% at 20 µM;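 further: plate controls were DMSO wells for no effect and DEVD-CHO caspase inhibitor wells for full effect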
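Material: reconstituted apoptosome with Apaf-1, cytochrome c, caspase-9, procaspase-3, dATP / Buffer or medium: pH 7.5 Hepes buffer with CHAPS, BSA, DTT / Also added: cytochrome c with DEVD-Rh110 / Schedule: compound with Apaf-1, dATP, procaspase-3 30 min, then 50 min reaction, room temperature / Technique: rhodamine 110 fluorescence at Ex 480/Em 540 nm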
SENP8 conf: confirmation of human SENP8 protease inhibitors | purified SENP8, Nedd8-AMC/pro-Nedd8 cleavage fluorescence, 30 min | 15% of 1,400 active | shares compounds with SENP8 block-1 | inhibition, % at 25 µM; in the data active means inhibition mostly above about 39%, no sharp cut-off; inactive means mostly below about 34%
Numbers without * were called inactive; / = no result shown.

SMILES | UBC13 polyUb | SENP8 block-1 | SENP7 block | SENP8 block-2 | SENP6 inh | Apaf-1 inh | SENP8 conf
CCOc1ccc(N(CC(=O)NCc2ccccc2OC)S(C)(=O)=O)cc1 | 4 | 12 | 6 | 1 | 10 | -13 | /
CCC(=O)N1CCCC1(C)C(=O)Nc1ccc(C)c(C)c1 (stereo not drawn) | / | 18 | / | / | / | / | /
Cc1ccc(S(=O)(=O)N(CC(=O)Nc2cccc([N+](=O)[O-])c2)C2CCCCC2)cc1 | 1 | 18 | 14 | 2 | -1 | 13 | /
O=C(Cn1cnc2ccccc2c1=O)Nc1nnc(SCc2ccccc2)s1 | -2 | 42* | 3 | 7 | 17 | 3 | 12
N/C(=N\OC(=O)c1cccc2ccccc12)c1cccnc1 | 3 | -238 | 8 | 7 | 14 | 7 | /
O=C(C[C@H]1CC[C@@H](NS(=O)(=O)c2ccccc2)[C@@H](CO)O1)NCc1ccc(Cl)c(Cl)c1 | / | 21 | / | / | / | / | /
FC(F)(F)c1ccccc1/C=N/Nc1ccccn1 | 7 | 9 | 4 | -9 | 14 | 9 | /
CCOC(=O)c1ccc(NC(=O)CN2CCc3ccccc3C2)cc1 | 9 | 49* | -4 | -4 | 11 | 3 | 47*
CCN(C(=O)COC(=O)c1cnc(C)cn1)C1CCCCC1 | -5 | 40* | 6 | 4 | 9 | -14 | 4
CCCCOCCCNC(=O)C[C@@H]1C[C@@]2(C(=O)OCC)CCCC=C2N(CCc2ccc(OC)c(OC)c2)C1=O | / | 17 | / | / | / | / | /
NC(Cc1ccc(C(F)(F)F)cc1)c1csc(Nc2ccc(C(=O)NCc3ccco3)cn2)n1 (stereo not drawn) | / | -483 | / | / | / | / | /
CCCNC(=O)CN(C)C(=O)c1n[nH]c2ccccc12 | 10 | 43* | 5 | 1 | -9 | -4 | 15
CCOC(=O)N1CCN(C(=O)C[C@@H]2C[C@@]3(C(=O)OCC)CCCC=C3N(Cc3ccccc3)C2=O)CC1 | / | 17 | / | / | / | / | /
CCC(C)(C)C1CCC(=NNC(=S)Nc2ccccc2)CC1 (stereo not drawn) | -16 | 45* | 5 | 5 | -10 | 3 | 0
COc1ccc(/C=C2\CC/C(=C\c3ccc(OC)cc3OC)C2=O)c(OC)c1 | -31 | -88 | -3 | -8 | 11 | -4 | /
COc1ccc2c(Cl)c(-c3nnc4n3CCCCC4)sc2c1 | 0 | 48* | -18 | -20 | -8 | 19 | 19
COC(=O)c1c(SCC(=O)Nc2ccc(C)c(C)c2)nc(=O)[nH]c1C | -1 | 44* | -4 | 1 | -1 | -19 | 4
O=C(CN1C(=O)S/C(=C/C=C/c2ccccc2)C1=O)Nc1ccc(C(=O)O)cc1 | -11 | -130 | 5 | 6 | 29 | 27 | /
CCC(C(=O)NC(C)(C)C)n1c(-c2cccc(NC(C)=O)c2)nc2ccccc21 (stereo not drawn) | / | -31 | / | / | / | / | /
O=c1c(Cl)c(O)ccn1C1OC(CO)C(O)C1O (stereo not drawn) | / | 9 | / | / | / | / | /
CC(Nc1c([N+](=O)[O-])c(=O)oc2ccccc12)C(Cl)c1ccccc1 (stereo not drawn) | -1 | 52* | 4 | 2 | -13 | 12 | 11
Cn1c(Cc2ccccc2)nnc1SCC(=O)Nc1ccccc1 | -7 | 8 | -5 | -5 | -33 | -10 | /
CC(C)NC(=O)CN1CCN(C(c2cc3ccccc3o2)c2nnnn2C(C)(C)C)CC1 (stereo not drawn) | / | 7 | / | / | / | / | /
COC/C=C/C1=CC2=CC(=O)C(C)(OC(=O)c3cnc4ccccc4n3)C(=O)C2=CN1CCOC (stereo not drawn) | -56 | 54* | 8 | 5 | 20 | 23 | 47*
COc1ccccc1C(C)Nc1ccc(S(=O)(=O)N2CCN(C)CC2)cc1[N+](=O)[O-] (stereo not drawn) | 4 | 39* | -1 | 6 | 16 | 10 | 13
SMILES | UBC13 polyUb | SENP8 block-1 | SENP7 block | SENP8 block-2 | SENP6 inh | Apaf-1 inh | SENP8 conf
CC(=O)c1cccc(NC(=O)N2CCCC2C(=O)Nc2cccc(C)c2)c1 (stereo not drawn) | -7 | 42* | -3 | -8 | -8 | 7 | -20
O=[N+]([O-])c1cc([N+](=O)[O-])c(Oc2cc(F)ccc2F)cc1NN1CCCCC1 | -8 | 55* | -3 | -5 | 0 | 11 | 22
O=c1c(-c2ccc(O)cc2O)coc2cc(O)cc(O)c12 | -1 | 55* | -3 | 4 | 8 | -8 | 22
Cn1c(C(=O)NCCN2CCOCC2)cc2c(=O)n(C)c3ccccc3c21 | 14 | -106 | 6 | -11 | 5 | 1 | /
O=[N+]([O-])c1ccc(-[n+]2nc(-c3ccccc3)nn2-c2ccccc2)cc1 | -5 | 50* | 10 | 13 | -1 | 8 | 45*
Nc1nc(N)nc(-c2cc(Cl)ccc2Cl)n1 | -9 | 5 | -6 | -5 | -12 | -6 | /
NC(=O)CC(NC(=O)c1ccccc1)c1ccc(NCCc2ccc(Cl)cc2)c([N+](=O)[O-])c1 (stereo not drawn) | -40 | 44* | 1 | -5 | 1 | 25 | -1
Cc1ccc2nc(-c3ccc4c(c3)NC(=O)CO4)cn2c1 | -11 | -199 | 1 | -6 | -13 | -4 | /
Cc1ccc(C(=O)N2CCN(c3ccc([N+](=O)[O-])c(NCc4ccco4)c3)CC2)cc1 | -22 | 48* | 6 | -5 | -10 | 14 | 14
CCc1ccccc1NC(=O)NNC(=O)c1ccc2ccccc2c1O | 10 | -383 | -5 | 2 | 0 | 7 | /
Cc1ccccc1C(=O)N1CCN(c2ccc(NC(=O)c3ccc([N+](=O)[O-])o3)cc2)CC1 | -20 | 39* | 9 | 6 | -7 | 6 | 7
Cc1ccc(-n2c(=O)cc(N3CCCCCC3)[nH]c2=O)cc1 | 2 | 45* | 6 | -6 | -19 | 2 | 14
CCOC(=O)/C(C#N)=C1/C=Cc2ccccc2N1CC | -4 | 41* | 2 | 5 | -8 | -1 | 18
O=S1(=O)CC/C(=N/Nc2ccc(C(F)(F)F)cn2)c2cc(F)ccc21 | -15 | 24 | 6 | -3 | -2 | 23 | /
c1nnc(-c2ccc3c(c2)OCO3)o1 | -9 | 1 | 9 | -1 | 5 | -5 | /
Cc1ccc(-n2[nH]c(C)c(/C=N/Nc3ccc([N+](=O)[O-])cc3[N+](=O)[O-])c2=O)cc1 | -183 | 80* | -12 | -5 | -10 | 27 | 34
COc1ccc(N/C=C2\CCOC2=O)cc1 | -13 | 7 | -10 | -17 | -11 | 3 | /
O=C(Nc1nccs1)C1CCCCN1S(=O)(=O)c1ccccc1 (stereo not drawn) | -19 | 45* | -6 | 1 | 14 | -3 | -1
NC(=NC1CCCCC1)c1ccc([N+](=O)[O-])cc1 | -8 | 42* | 3 | 8 | -7 | 4 | 5
COC(=O)C[C@@H]1C=C[C@@H](NC(=O)NC2CCCC2)[C@@H](CO)O1 | / | 28 | / | / | / | / | /
c1ccc(Nc2cc(Nc3ccccc3)[nH]n2)cc1 | 3 | 55* | 7 | -12 | -19 | 5 | 40
